This note sets out measurements from ChEMBL document CHEMBL1944515 (J Med Chem, 2012).

For experiment [1], the system named is HeLa. Briefly: Induction of cell cycle arrest in human HeLa cells assessed as increase in G2/M phase cells at 15 to 250 nM after 24 hrs by flow cytometry. The experiment is classed as functional, cell-based. The method in brief:
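Exponentially growing HeLa cells (5 × 10^5) were treated 24 h at 15–250 nM. Cells were fixed in ice-cold 70% ethanol, lysed with RNase A/0.1% Triton X-100 buffer and stained with propidium iodide. DNA content was measured by flow cytometry to score G2/M fraction. Mean ± SEM of three independent experiments.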
A general note: A flow cytometer gives signals particle by particle.

Experiment [2] is described as follows: Cytotoxicity against human A549-T12 cells after 72 hrs by MTT assay. It counts as functional, cell-based. The note with it: A549, 72 h. A digest of the protocol:
(§1)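 Cells seeded at 8 × 10^3 per well and left 18 h at 37 °C, 5% CO2, then given fresh medium with compound at a range of concentrations for 72 h; DMSO at most 0.25% final. Viability read by MTT relative to 0.25% DMSO-treated cells. […] LoVoDoxo kept in Ham's F12 with 0.1 μg/mL doxorubicin; A549-T12 kept in DMEM with 12 nM paclitaxel.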

The next experiment concerns HT-29. The experiment can be described thus: Cytotoxicity against human HT-29 cells after 72 hrs by MTT assay. It counts as functional, cell-based. The following applies: HT-29, 72 h. (Tetrazolium dyes change colour on reduction, which living cells bring about.)
Experiment [3] has as its system CCRF-CEM. The experiment can be described thus: Cytotoxicity against human CEM cells after 72 hrs by MTT assay. The experiment is classed as functional, cell-based. A digest of the protocol: as §1
Experiment [4] deals with A549. The experiment can be described thus: Resistance ratio of IC50 for human A549-T12 cells to IC50 for human A549 cells. It counts as functional.
Experiment [5] can be described thus: Cytotoxicity against human CEM/VBL100 cells after 72 hrs by MTT assay. The following applies: CEM/VBL100, 72 h. It counts as functional, cell-based. The method in brief: as §1
The test system of experiment [6] is HeLa. The experiment can be described thus: Cytotoxicity against human HeLa cells after 72 hrs by MTT assay. It counts as functional, cell-based.
A further experiment relates to HL-60. The experiment can be described thus: Cytotoxicity against human HL60 cells after 72 hrs by MTT assay. It counts as functional, cell-based. The note with it: HL-60, 72 h.
The nature of experiment [7]: Inhibition of bovine tubulin polymerisation after 20 mins by turbidimetric analysis. The arrangement: species or system Bos taurus. The method in brief:
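Bovine brain tubulin at 10 μM was preincubated with varying compound concentrations in glutamate buffer at 30 °C, cooled to 0 °C, and 0.4 mM GTP added. Samples were warmed to 30 °C and assembly followed by turbidity at 350 nm.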

A further experiment deals with Jurkat. The experiment can be described thus: Cytotoxicity against human Jurkat cells after 72 hrs by MTT assay. The experiment is classed as functional, cell-based. The method in brief: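 8 × 10^3 cells/well were preincubated 18 h at 37 °C, 5% CO2, then given graded concentrations for 72 h, with final DMSO not above 0.25%. Viability was read by MTT. […] Mean ± SE from at least three experiments.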

Experiment [8] relates to LoVo. The experiment can be described thus: Cytotoxicity against human doxorubicin-resistant LoVo cells after 72 hrs by MTT assay. The experiment is classed as functional, cell-based. The method in brief: as §1
Another experiment is filed under the species Bos taurus. Briefly: Displacement of [3H]colchicine from bovine tubulin at 5 uM by DEAE-cellulose filter method. A digest of the protocol:
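Inhibition of [3H]colchicine binding was measured in mixtures of 1 μM tubulin, 5 μM [3H]colchicine and 5 μM test compound. Results are percent inhibition of binding.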
(In general: In a radioligand displacement assay an active substance lowers the binding of a labelled ligand.)

The subject of a further experiment is MCF7. The experiment can be described thus: Cytotoxicity against human MCF7 cells after 72 hrs by MTT assay. The experiment is classed as functional, cell-based. The following applies: MCF7, 72 h.
Experiment [9] deals with LoVo. The experiment can be described thus: Resistance ratio of IC50 for human doxorubicin-resistant LoVo cells to human LoVo cells. The experiment is classed as functional.
The test system of experiment [10] is CCRF-CEM. Briefly: Resistance ratio of IC50 for human CEM/VBL100 cells to IC50 for human CEM cells. The experiment is classed as functional.
Experiment [11] has as its system A549. The experiment can be described thus: Cytotoxicity against human A549 cells after 72 hrs by MTT assay. It counts as functional, cell-based. The note with it: A549, 72 h.
In experiment [12] the test system is LoVo. The experiment can be described thus: Cytotoxicity against human LoVo cells after 72 hrs by MTT assay. It counts as functional, cell-based. A digest of the protocol: as §1
A short description of experiment [13]: Inhibition of tubulin polymerization. The method in brief:
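Bovine brain tubulin at 10 μM in glutamate buffer was preincubated with compound at varying concentrations at 30 °C, then cooled to 0 °C. GTP was added to 0.4 mM and the mixture rewarmed to 30 °C. Assembly was followed by turbidity at 350 nm.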

Activity calls are given as the source filed them. The calls are words filed in the database; no cut-off is given here.

Turning to `CCOc1ccc(-c2nnnn2-c2cc(OC)c(OC)c(OC)c2)cc1Cl`, in the experiment with HeLa [1], the result was Active. Besides, the 50% inhibitory concentration (IC50) (commonly the concentration that inhibits the measured activity by half) in [2] worked out at 31.5 nM; in the experiment on HT-29, 1.6 nM; in the experiment on CCRF-CEM [3] it was 0.7 nM; in experiment [5] it was 0.7 nM; in the experiment on HeLa [6] it was 2.6 nM; in the experiment on HL-60 it was 0.8 nM. The IC50 in [7] is 2000 nM; with Jurkat, 0.23 nM; in the experiment on LoVo [8] it was 15.7 nM; in the experiment on MCF7 it was 1.8 nM; in the experiment on A549 [11], 28.8 nM; with LoVo [12], 12.5 nM. In addition, the entries for the “Ratio IC50” value in the experiment with A549 [4], in the experiment on LoVo [9] and in the experiment with CCRF-CEM [10] were 1.1, 1.3 and 1, respectively. Further, in the experiment filed under Bos taurus, the inhibition (usually the percentage by which the read-out fell short of the control) came out at 58%.

In experiment [13], `COc1ccc(-c2nnnn2-c2cc(OC)c(OC)c(OC)c2)cc1N` gave an IC50 of 2000 nM.
